Test results: ChEMBL document CHEMBL3785062, “Preparation and Evaluation of Radiolabeled Antibody Recruiting Small Molecules That Target Prostate-Specific Membrane Antigen for Combined Radiotherapy and Immunotherapy” (J Med Chem, 2016); call rule not given here

Key:
[1] = tested on: Tumour; experiment: Drug uptake in tumor of human LNCAP cells xenografted NCR nu/nu mouse at 0.19 to 0.36 MBq, iv at 1 hr; assay type: ADME, organism-based, Neoplasm; details: in vivo
Outline: (§1)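 NCr nu/nu male mice carrying subcutaneous right-flank LNCaP xenografts (2 × 10^6 cells in Matrigel:DPBS), used 4–7 weeks after inoculation. Tail-vein injection of 0.19–0.36 MBq 125I tracer in 0.9% saline. Killed at 1 and 6 h; tissues collected and counted, expressed as %ID/g ± SEM. Group sizes n = 2–3.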

[2] = tested on: LNCaP; experiment: Drug internalization in PSMA expressing human LNCAP cells at 10 nM incubated for 2 hrs at 4 degC measured for 10 mins by gamma counting analysis; assay type: ADME, cell-based; details: 0.01 µM
[3] = Stability of compound in saline up to 48 hrs; assay type: physicochemical; details: buffer
[4] = Ratio of drug level in tumor to blood in human LNCAP cells xenografted NCR nu/nu mouse at 0.19 to 0.36 MBq, iv at 1 hr; assay type: ADME, organism-based; outline: as §1
[5] = Drug uptake in thyroid gland of human LNCAP cells xenografted NCR nu/nu mouse at 0.19 to 0.36 MBq, iv at 1 to 6 hrs; assay type: ADME, organism-based; details: in vivo; outline: as §1
[6] = tested on: Tumour; experiment: Drug uptake in tumor of human LNCAP cells xenografted NCR nu/nu mouse at 0.19 to 0.36 MBq, iv at 6 hrs; assay type: ADME, organism-based, Neoplasm; details: in vivo; outline: as §1
[7] = Ratio of drug level in tumor to blood in human LNCAP cells xenografted NCR nu/nu mouse at 0.19 to 0.36 MBq, iv at 6 hrs; assay type: ADME, organism-based; outline: as §1
[8] = tested on: LNCaP; experiment: Drug internalization in PSMA expressing human LNCAP cells at 10 nM incubated for 2 hrs at 37 degC measured for 10 mins by gamma counting analysis; assay type: ADME, cell-based; details: 0.01 µM
[9] = Chemical stability in solid state at -10 degC; assay type: physicochemical
[10] = Drug uptake in gall bladder of human LNCAP cells xenografted NCR nu/nu mouse at 0.19 to 0.36 MBq, iv at 1 hr; assay type: ADME, organism-based; details: in vivo; outline: as §1
[11] = Drug uptake in gall bladder of human LNCAP cells xenografted NCR nu/nu mouse at 0.19 to 0.36 MBq, iv at 6 hrs; assay type: ADME, organism-based; outline: as §1
[12] = tested on: LNCaP; experiment: Drug internalization in PSMA expressing human LNCAP cells at 5 nM incubated for 2 hrs at 4 degC measured for 10 mins by gamma counting analysis; assay type: ADME, cell-based; details: 0.005 µM
[13] = tested on: LNCaP; experiment: Drug internalization in PSMA expressing human LNCAP cells at 5 nM incubated for 2 hrs at 37 degC measured for 10 mins by gamma counting analysis; assay type: ADME, cell-based; details: 0.005 µM
[14] = tested on: Blood; experiment: Drug uptake in blood of human LNCAP cells xenografted NCR nu/nu mouse at 0.19 to 0.36 MBq, iv at 1 hr; assay type: ADME, organism-based; details: in vivo; outline: as §1
[15] = Drug uptake in small intestine of human LNCAP cells xenografted NCR nu/nu mouse at 0.19 to 0.36 MBq, iv at 1 hr; assay type: ADME, organism-based; details: in vivo; outline: as §1
[16] = tested on: Kidney; experiment: Drug uptake in kidney of human LNCAP cells xenografted NCR nu/nu mouse at 0.19 to 0.36 MBq, iv at 6 hrs; assay type: ADME, organism-based; details: in vivo; outline: as §1
[17] = tested on: Kidney; experiment: Drug uptake in kidney of human LNCAP cells xenografted NCR nu/nu mouse at 0.19 to 0.36 MBq, iv at 1 hr; assay type: ADME, organism-based; details: in vivo; outline: as §1
[18] = Drug uptake in small intestine of human LNCAP cells xenografted NCR nu/nu mouse at 0.19 to 0.36 MBq, iv at 6 hrs; assay type: ADME, organism-based; details: in vivo; outline: as §1

Row | Structure (SMILES) | Drug uptake [1] | Drug uptake [2] | Stability [3] | Kp at 1 h [4] | Drug uptake [5] | Drug uptake [6] | Kp at 6 h [7] | Drug uptake [8] | Stability [9] | Drug uptake [10] | Drug uptake ([11]; in vivo, 6 h) | Drug uptake [12] | Drug uptake [13] | Drug uptake [14] | Drug uptake [15] | Drug uptake [16] | Drug uptake [17] | Drug uptake [18] | tissue uptake at 6 h ([11]; NCR nu/nu, gall bladder, read-out: Drug uptake)
1 | O=C(O)CC[C@H](NC(=O)N[C@@H](CCCCNC(=O)Cn1nnc(COCCOCCOCCOCCOCCOCCOCCOCCNc2ccc([N+](=O)[O-])cc2[N+](=O)[O-])c1[125I])C(=O)O)C(=O)O | 3.01 % ID/g | Not Active | Stable | 10 | Active | 3.24 % ID/g | 3.4 | Active | 3 weeks | Active | Not Active | – | – | – | – | – | – | – | –
2 | O=C(O)CC[C@H](NC(=O)N[C@@H](CCCCNC(=O)Cn1cc([125I])nn1)C(=O)O)C(=O)O | – | – | – | – | – | – | – | – | – | – | – | Not Active | Active | – | – | – | – | – | –
3 | O=C(O)CC[C@H](NC(=O)N[C@@H](CCCCNC(=O)Cn1nnc([125I])c1CNc1ccc([N+](=O)[O-])cc1[N+](=O)[O-])C(=O)O)C(=O)O | 12.21 % ID/g | – | – | 35 | – | 9.8 % ID/g | 59 | – | – | 92.46 % ID/g | – | – | – | 0.36 % ID/g | 47.37 % ID/g | 66.46 % ID/g | 68.35 % ID/g | 2.18 % ID/g | 7.89 %ID/g
